# Experimental data taken from paper PMC4423805 (Science (New York, N.Y.), 2015).
# Legend:
# [1] = tested on: Cbfb+/MYH11:Ras+/G12D leukemic cells; assay: inv; type: in vivo, mouse; conditions: 200 mg/kg of body weight per day for 10 days, days 5 to 15 posttransplantation
# In short: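 Mice (n = 11 per group) were transplanted with 2 × 10^3 Cbfb+/MYH11;Ras+/G12D leukemic cells. After 5 days for engraftment, they received DMSO vehicle or 200 mg/kg/day test compound for 10 days (days 5–15 post-transplant). Disease latency was followed by Kaplan-Meier survival.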
# [2] = molecular target: CBFβ-SMMHC; assay: Isothermal titration calorimetry; type: binding; conditions: read-out: dissociation constant (KD), ITC
# CBFβ-SMMHC, sequence (Q13951 1-165 limits assumed): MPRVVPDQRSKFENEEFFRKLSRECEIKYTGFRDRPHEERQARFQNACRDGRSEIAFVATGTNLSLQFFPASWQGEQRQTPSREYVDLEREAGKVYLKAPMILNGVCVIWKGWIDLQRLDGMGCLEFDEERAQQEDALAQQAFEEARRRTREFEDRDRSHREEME
# [3] = tested on: 11 human leukemia cell lines; assay: Panel of 11 human leukemia cell lines; type: cell-based
# [4] = tested on: normal human bone marrow cells; assay: MTT assay, normal human bone marrow cells; type: cell-based; conditions: read-out: IC50 in normal human bone marrow cells, 48 hours
# In short: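 Normal human bone marrow cells treated with a dose range of test compound for 48 hours and assessed by MTT conversion. Values are normalized to the DMSO-treated group. Each point is the mean of triplicate experiments, with SD.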
# [5] = tested on: CD34+ cord blood cells; assay: Colony-forming units, CD34+ cord blood cells; type: cell-based, human
# In short: (§1)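 Colony-forming unit assays on CD34+ purified primary human cells treated with the test compound at set concentrations (5 and 10 μM cited for inv(16) samples): inv(16) AML, normal-karyotype AML, or cord blood. Colonies are expressed as percent of DMSO vehicle control. Assays were run in triplicate, with SD; significance by unpaired t-test.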
# [6] = tested on: primary human inv(16) AML samples; assay: Viability; type: cell-based; conditions: 48 hours, 5 and 10 μM
# In short: (§2)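 Primary human AML cells treated with test compound at set concentrations for 48 hours, and viability read by annexin V/7AAD relative to DMSO vehicle. Inv(16) material comprised four CD34+ purified samples; normal-karyotype AML samples were used as given. Each sample was the average of duplicate treatments, with mean and SD across samples.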
# [7] = tested on: RUNX1 occupancy at RUNX3, CSF1R, and CEBPA promoters; assay: Chromatin immunoprecipitation of RUNX1 occupancy, U937 cells; type: cell-based, human; conditions: inv(16)-negative U937 cells, 1 μM
# In short: (§3)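 Chromatin immunoprecipitation of RUNX1 at the RUNX3, CSF1R and CEBPA loci in ME-1 and U937 cells treated with 1 μM test compound for 6 hours. Occupancy is expressed as fold enrichment relative to DMSO-treated cells. Data are means of triplicate experiments with SD; significance by unpaired t-test.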
# [8] = tested on: expression of RUNX3, CSF1R, and CEBPA; assay: qRT-PCR expression of RUNX1 target genes, ME-1 cells; type: cell-based, human; conditions: 6 or 12 hours
# In short: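 qRT-PCR of RUNX3, CSF1R, CEBPA and control gene PIN1 in ME-1 and U937 cells treated with 1 μM test compound for 6 and 12 hours. Expression is normalized to the DMSO control group. Data are means of triplicate experiments with SD; significance by unpaired t-test.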
# [9] = tested on: RUNX1 occupancy at RUNX3, CSF1R, and CEBPA promoters; assay: Chromatin immunoprecipitation of RUNX1 occupancy, ME-1 cells; type: cell-based, human; conditions: 6 hours
# In short: as §3
# [10] = tested on: primary human inv(16) AML samples; assay: Colony-forming units, primary inv; type: cell-based
# In short: as §1
# [11] = tested on: CBFβ-RUNX1 binding; assay: Coimmunoprecipitation of CBFβ-RUNX1 in ME-1 cells; type: cell-based, human; conditions: 1 μM
# In short: (§4)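 ME-1 cells treated with 1 μM test compound for 3 and 6 hours. RUNX1 association with CBFβ and with CBFβ-SMMHC was assessed by coimmunoprecipitation, and binding was quantified from three experiments.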
# [12] = tested on: primary human AML samples with normal karyotype; assay: Colony-forming units, normal karyotype AML samples; type: cell-based
# In short: as §1
# [13] = tested on: RUNX1, CBFβ, and CBFβ-SMMHC; assay: Protein stability of RUNX1, CBFβ and CBFβ-SMMHC; type: cell-based
# [14] = Toxicity after 7 days of administration; type: in vivo
# [15] = molecular target: CBFβ-SMMHC binding to the RUNX1 Runt domain; assay: FRET assay of CBFβ-SMMHC binding to RUNX1 Runt domain; conditions: read-out: FRET IC50; 10 nM Cerulean-Runt domain and 10 nM Venus-CBFβ-SMMHC
# In short: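 FRET binding assay with 10 nM Cerulean-RUNX1 Runt domain and 10 nM Venus-CBFβ-SMMHC titrated with test compound. Read-out is the emission intensity ratio at 525/474 nm. Untagged CBFβ (100 and 1000 nM) served as a dissociation reference. IC50 was fitted from the mean and SD of three independent measurements.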
# [16] = tested on: primary human AML samples with normal karyotype; assay: Viability; type: cell-based; conditions: 48 hours
# In short: as §2
# [17] = Pharmacokinetics in mouse plasma; type: in vivo
# [18] = tested on: ME-1 cells; assay: Annexin V and 7AAD viability staining, ME-1; type: cell-based, human; conditions: read-out: ME-1 cell growth IC50, 48 hours
# In short: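 ME-1 inv(16) cells exposed to the test compound across a dose range for 48 hours, then scored by annexin V and 7AAD viability staining. Values are normalized to the DMSO-treated group. Each point is the mean of triplicate experiments, with SD.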
# [19] = tested on: CBFβ-SMMHC-RUNX1 binding; assay: Coimmunoprecipitation of CBFβ-SMMHC-RUNX1 in ME-1 cells; type: cell-based, human; conditions: 1 μM, 6 hours
# In short: as §4
# [20] = molecular target: RUNX1, endogenous in ME-1 cells (human (endogenous in ME-1)) (UniProt Q01196); assay: co-IP
# RUNX1, endogenous in ME-1 cells (human (endogenous in ME-1)), sequence (Q01196 whole entry, the tested form may be a part): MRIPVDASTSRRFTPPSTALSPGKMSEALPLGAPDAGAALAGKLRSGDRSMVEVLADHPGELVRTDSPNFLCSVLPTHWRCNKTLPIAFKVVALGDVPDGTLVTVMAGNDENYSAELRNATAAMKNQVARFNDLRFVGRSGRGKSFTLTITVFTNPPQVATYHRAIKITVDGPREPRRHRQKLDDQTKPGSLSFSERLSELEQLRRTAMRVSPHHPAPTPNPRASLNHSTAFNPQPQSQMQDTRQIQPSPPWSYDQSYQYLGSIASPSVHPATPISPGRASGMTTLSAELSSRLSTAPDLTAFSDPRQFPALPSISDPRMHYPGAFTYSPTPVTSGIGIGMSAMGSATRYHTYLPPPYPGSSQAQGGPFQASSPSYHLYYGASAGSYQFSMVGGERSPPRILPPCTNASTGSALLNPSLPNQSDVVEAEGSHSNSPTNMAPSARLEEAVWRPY
# [21] = tested on: Runt domain; assay: 15N-1H HSQC / STD NMR binding to Runt domain
# [22] = tested on: CBFβ; assay: 15N-1H HSQC / STD NMR binding to CBFβ; conditions: upon addition of compound
# [23] = Stability in liver microsomes; type: in vitro ADME
compound,measurement,setting,value
AI-10-49,median latency (survival),[1],61 days
same,Kd,[2],168 nM
same,sensitivity of leukemia cell line panel,[3],ME-1 cells were the only cell line highly sensitive
same,IC50,[4],> 25000 nM
same,change in CFUs of CD34+ cord blood cells,[5],no change
same,viability of inv(16) patient cells,[6],reduced
same,RUNX1 occupancy increase in U937 cells,[7],Neither
same,"expression of RUNX3, CSF1R, and CEBPA",[8]; 1 μM,increased expression
same,expression of control gene PIN1,[8],no effect
same,RUNX1 occupancy at CEBPA promoter,"[9]; 1 μM, relative to DMSO",8 fold
same,RUNX1 occupancy at CSF1R promoter,"[9]; 1 μM, relative to DMSO",2.2 fold
same,RUNX1 occupancy at RUNX3 promoter,"[9]; 1 μM, relative to DMSO",8 fold
same,RUNX1 occupancy at control loci,[9],no enrichment was observed
same,inhibition of CFUs of inv(16) AML cells,[10]; 5 μM,40%
same,inhibition of CFUs of inv(16) AML cells,[10]; 10 μM,60%
same,effect on CBFβ-RUNX1 association,[11],only a modest effect
same,change in CFUs of AML cells with normal karyotype,[12],no change
same,"stability of RUNX1, CBFβ, and CBFβ-SMMHC",[13],not affected
same,toxicity,[14],no evidence of toxicity
same,IC50,[15],260 ± 10 nM
same,viability of normal karyotype AML samples,[16],not affected
same,half-life (t½),[17],6.33 h
same,IC50,[18],600 nM
same,dissociation of RUNX1 from CBFβ-SMMHC,[19],90%
"CBFβ-SMMHC, endogenous in ME-1 cells","percent dissociation with AI-10-49 (1 μM, 6 hours)",[20],90%
COc1ccc2nc(-c3ccccn3)[nH]c2c1 [AI-4-57],interaction with Runt domain by NMR,[21],No interaction was observed
same,IC50,[15],22000 ± 8000 nM
same,chemical shift changes in HSQC spectrum of CBFβ,[22],chemical shift perturbations
same,half-life (t½),[17],0.617 h
FC(F)(F)Oc1ccc2nc(-c3ccccn3)[nH]c2c1 [AI-10-47],stability in liver microsomes,[23],reduced the metabolic liability
same,change in CFUs of inv(16) AML cells,[10],no change
same,IC50,[15],2000 ± 30 nM
